Measurements collected from several papers.
Compare with care: the assays were run in different laboratories.
Target: NT-3 growth factor receptor (NTRK3, Homo sapiens, UniProt Q16288)
Observed: enzyme activity
Action: inhibitor

| Structure (SMILES) | method | concentration | inhibition |
| --- | --- | --- | --- |
| CCCS(=O)(=O)Nc1ccc(F)c(C(=O)c2c[nH]c3ncc(-c4ccc(Cl)cc4)cc23)c1F | – | 1 µM | < 10% |
| O=C(Nc1ccc2[nH]ncc2c1)c1cccc(NC(=O)c2cc(C(F)(F)F)ccc2F)c1 | FRET | 1 µM | 12.1% |
| CC/C(=N\NC(=O)NCc1cccc(O)c1)c1ccc(O)c(C)c1O | – | 0.1 µM | 0.4% |
| COc1cc2ncnc(Nc3ccc(Oc4ccccc4)cc3C)c2cc1OC | – | 1 µM | 13% |
| O=C(Nc1ccc(Br)cc1)Nc1cccc(C(=O)Nc2ccc3[nH]ncc3c2)c1 | FRET | 1 µM | 13.7% |
| COc1cc2ncnc(Nc3ccc(Oc4ccccc4)c(C)c3C)c2cc1OC | – | 1 µM | 3% |
| CN1CC(Oc2cnc(C#N)cc2-c2ccn3nc(NC(=O)C4CC4)cc3c2)C1 | – | 1 µM | 51% |
| CNC(=O)c1cc2c(Oc3ccc(NC(=O)C4(C(=O)Nc5ccc(F)cc5)CC4)cc3)ccnc2cc1OC | radiometric | 1 µM | 79% |
| O=C(Cc1ccc(C(F)(F)F)cc1)Nc1cccc(C(=O)Nc2ccc3[nH]ncc3c2)c1 | FRET | 1 µM | 21.9% |
| CCOc1cc(-c2nncn2C)ccc1Nc1ncc2cc(C)nc(NCC(C)(C)C)c2n1 | FRET | 1 µM | < 15% |
